Bioassay records (PubChem BioAssay)
Platelet DG rel: platelet dense granule release activity; hit rate 0.22% among 300,000; human platelet-rich plasma, SFLLRN dense granule ATP release, luminescence; inhibition, %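 (compounds screened at 7.5 µM in platelet-rich plasma)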;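 active = mean replicate score, as percent of positive control, at or above 50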
SENP8 block-1: SENP8 protease inhibition; Q96LD8; AID 2540; inhibition, % at 10 µM; purified SENP8, Z-RLRGG-aminoluciferin cleavage, luminescence; hit rate 1.2% among 330,000; in the data active = inhibition above about 50%
Target sequence (Q96LD8 whole entry, looked up): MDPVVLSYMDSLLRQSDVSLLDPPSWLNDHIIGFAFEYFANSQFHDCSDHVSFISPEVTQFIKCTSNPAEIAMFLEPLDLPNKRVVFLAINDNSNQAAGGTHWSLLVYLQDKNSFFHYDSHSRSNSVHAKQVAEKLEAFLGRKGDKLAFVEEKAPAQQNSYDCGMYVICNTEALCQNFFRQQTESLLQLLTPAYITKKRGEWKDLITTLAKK
SENP8 block-2: inhibitors of human SENP8 protease. recombinant SENP8, Nedd8 substrate fluorescence. hit rate 0.64% among 360,000. Q96LD8. inhibition, % at 20 µM; in the data active = inhibition mostly above about 40%, no sharp cut-off; inactive = mostly below about 27%
SENP6 inh: blocks the human protease SENP6 | Q9GZR1 | Recombinant SENP6 catalytic domain, aminoluciferin luminescence | inhibition, % at 10 µM | hit rate 1.8% among 330,000;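 active = inhibition above about 50% at the single tested dose, limit read from the data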
SENP7 inh: SENP7 protease inhibition | inhibition, % at 5 µM | AID 434973 | hit rate 1.5% among 330,000 | recombinant SENP7, Z-RLRGG-aminoluciferin luminescence, 40 min;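 active = inhibition above about 50% at the single test dose, limit read from the data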
SENP1 inh: SENP1 (human) catalytic domain inhibition. recombinant SENP1 catalytic domain, CyPet-SUMO1-YPet FRET cleavage. inhibition, % at 10 µM. Q9P0U3. hit rate 0.21% among 360,000;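 active = inhibition at least 30% at 10 µM, raw YFP signal under a set limit, fluorescence ratio 0.5 to 1.5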
Target sequence (Q9P0U3 419-644 limits assumed): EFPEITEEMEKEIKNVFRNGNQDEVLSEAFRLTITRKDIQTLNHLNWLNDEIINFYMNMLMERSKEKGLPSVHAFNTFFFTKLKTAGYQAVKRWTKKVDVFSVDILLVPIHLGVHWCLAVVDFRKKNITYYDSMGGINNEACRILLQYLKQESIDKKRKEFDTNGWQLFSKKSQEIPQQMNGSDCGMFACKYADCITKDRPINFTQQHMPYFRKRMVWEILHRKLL
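Test system: human SENP1 catalytic domain; medium: Tris pH 8 buffer plus EDTA, NaCl, BME, BSA, NP40, catalase; incubation: 50 min reaction at room temperature; technique: FRET, CFP and YFP emission; controls: no-enzyme low control and enzyme-plus-DMSO high control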
SENP8 conf: confirmation of human SENP8 protease inhibitors. shares compounds with SENP8 block-2. purified SENP8, Nedd8-AMC/pro-Nedd8 cleavage fluorescence, 30 min. inhibition, % at 25 µM. hit rate 15% among 1,400. AID 624319; in the data active = inhibition mostly above about 39%, no sharp cut-off; inactive = mostly below about 34%
Of the large screens only hits and unclear results are named; the others gave an inactive call (follow-up assays come after a bar, where shown). Sampled rows, rich in hits. Any-hit rate of the full collection: about 2.6%.

O=C(COc1ccc(Cl)cc1)Nc1ncc([N+](=O)[O-])s1	none (no result: SENP8 block-1, SENP6 inh, SENP7 inh)
CSCC[C@H](NC(=O)[C@@H]1CSC2c3ccccc3C(=O)N21)C(=O)N1CCC[C@H]1CO (stereo not given in full)	SENP8 block-2 62 | SENP8 conf inactive
NC(=O)c1ccc(N=C2C(=O)Nc3ccc([N+](=O)[O-])cc32)cc1	SENP8 block-2 85.5 | SENP8 conf 100.0
COC(=O)CSc1nnc(CNS(=O)(=O)c2ccc(C)cc2)n1C	SENP8 block-2 42 | SENP8 conf inactive
COc1cc(NC(=O)c2ccc([N+](=O)[O-])o2)ccc1NC(=O)c1ccco1	SENP8 block-2 43.6 | SENP8 conf inactive
Cc1ccc(NC(=O)CN2CCc3cc4c(cc3C2)OCCCO4)cc1	SENP8 block-2 43 | SENP8 conf inactive
O=[N+]([O-])c1cccc(/C=N\N=C2c3ccccc3-c3ccccc32)c1O	none
O=C(COC(=O)c1cc(S(=O)(=O)N2CCc3ccccc3C2)ccc1Cl)NCc1ccco1	SENP8 block-2 41.6 | SENP8 conf 56.6
COC(=O)Cc1c(C)[nH]n(-c2cc(Cl)cc(Cl)c2)c1=O	SENP8 block-2 59 | SENP8 conf inactive
COc1ccc(C(=O)/C=C(\C)Nc2ccc3c(c2)OCO3)cc1	SENP8 block-2 41 | SENP8 conf inactive
COC(=O)CSc1nnc(CNc2ccc(OC)cc2)n1C	SENP8 block-2 69 | SENP8 conf inactive
CCN(C(=O)COC(=O)/C=C/c1nc2ccccc2s1)c1c(N)n(Cc2ccccc2)c(=O)[nH]c1=O	none (no result: Platelet DG rel, SENP8 block-1, SENP6 inh, SENP7 inh)
O=C(Nc1ccccc1)c1ccc(Nc2c([N+](=O)[O-])cc([N+](=O)[O-])c3ccccc23)cc1	SENP8 block-2 55.6 | SENP8 conf inactive
CCN(CC)CCCOC(=O)C(c1ccccc1)c1ccccc1	SENP8 block-2 62 | SENP8 conf inactive
O=C(NCC(=O)N(c1ccc(F)cc1)C(C(=O)NC1CCCCC1)c1ccncc1)c1ccco1 (stereo not given)	none
N#Cc1c(NC(=O)c2cnccn2)sc2c1CCCC2	none
CCOc1cc2c(cc1OCC)C(c1ccc(F)cc1)NCC2 (stereo not given)	none
COC(=O)c1c(C(=O)OC)c2cccc3cc(-c4ccccc4)c4ccc1c4n32	SENP8 block-2 74 | SENP8 conf inactive
COc1ccc(-c2csc(C(C)(NC(C)=O)c3ccccc3)n2)cn1 (stereo not given)	none (no result: Platelet DG rel, SENP8 block-1, SENP6 inh, SENP7 inh)
Cc1cc(C)c2c(c1)/C(=N/Nc1ccc(S(N)(=O)=O)cc1[N+](=O)[O-])CCC2	SENP8 block-2 53.1 | SENP8 conf inactive
COc1cccc(CNC(=S)Nc2ccc3c(c2)c(=O)n(C)n3Cc2ccc(F)cc2)c1	none (no result: Platelet DG rel, SENP8 block-1, SENP6 inh, SENP7 inh)
CCn1nc([N+](=O)[O-])c(C(C#N)c2nc3cc(C(F)(F)F)ccc3s2)c(Cl)c1=O (stereo not given)	none
O=c1c(N2CCOCC2)coc2ccccc12	none
Cc1ccc(N2C(=O)[C@@H]3[C@H](C2=O)C2c4ccccc4C=CN2[C@@H]3C(=O)c2ccco2)cc1 (stereo not given in full)	SENP8 block-2 48.7 (no result: Platelet DG rel, SENP8 block-1, SENP6 inh, SENP7 inh) | SENP8 conf 89.2
O=C(Nc1ccc2c(c1)OCO2)C1CC(=O)N(c2cccc(Cl)c2)C1 (stereo not given)	none
CN(C)C1=NCCN1CC1CCCCC1	none (no result: Platelet DG rel)
CCc1nc2ccc(C(=O)NCCN3CCOCC3)cn2c1N(CC)CCOC	none (no result: Platelet DG rel, SENP8 block-1, SENP6 inh, SENP7 inh)
CN1CCN(Cc2nc3ccccc3c(=O)n2Cc2nc(-c3ccc([N+](=O)[O-])cc3)cs2)CC1	SENP8 block-2 46.9 | SENP8 conf inactive
Cc1ccc([C@H]2C[C@@H](n3cc(-c4ccc(F)cc4)nn3)[C@H](O)CN2C(=O)C2CCCCC2)cc1	none (no result: Platelet DG rel, SENP8 block-1, SENP6 inh, SENP7 inh)
Cc1ccc(N=Nc2ccc(O)c3ncccc23)cc1C	none
O=C(O)c1ccccc1-c1ccccc1C(=O)Nc1ccc(-c2nc3cc(Cl)ccc3o2)cc1	none
CC1(OC(=O)CCc2ccccc2)C(=O)C=C2C=C3CCCN3C=C2C1=O (stereo not given)	SENP8 block-2 55.0 | SENP8 conf 42.6
COc1ccc(CN(C2CCCC2)S(=O)(=O)c2ccc(-n3cnnn3)cc2)cc1	SENP8 block-2 44 | SENP8 conf inactive
COC(C(=O)Nc1ccnn1C1CCN(Cc2ccccn2)CC1)c1ccccc1 (stereo not given)	none
Cc1ccc(Nc2nc(N)c([N+](=O)[O-])c(NCCO)n2)cc1C	SENP8 block-2 48 | SENP8 conf inactive
COc1ccc(CNC(=O)Nc2cc(C)cc(C)c2)cc1	SENP8 block-2 43 | SENP8 conf inactive
COc1cccc(NC(=S)N2CCC(NC(=O)c3ccco3)CC2)c1	none
O=C(CNC1CCN(Cc2ccccc2)CC1)Nc1ccc(S(=O)(=O)N2CCCCC2)cc1	SENP8 block-2 43.4 | SENP8 conf inactive
CCC(=O)Nc1ccc2c(c1)ncn2-c1ccc(C)cc1	none
CC(C)OCCCn1c(-c2ccc(Br)cc2)c[nH]c1=S	none
COc1ccc(CN2CCN(C(=O)CCC(=O)Nc3nnc(C4CCCCC4)s3)CC2)cc1F	none
CCCCCCN1C[C@@H](n2cc(-c3ccc(F)cc3)nn2)[C@H](O)C[C@@H]1c1ccccc1	none (no result: Platelet DG rel, SENP8 block-1, SENP6 inh, SENP7 inh)
O=C(Nc1cc(Cl)ccc1C(=O)O)c1ccc(CN2C(=O)c3ccccc3C2=O)cc1	none (no result: SENP8 block-1, SENP6 inh, SENP7 inh)
O=C(NCCNc1ccc([N+](=O)[O-])cc1C(F)(F)F)c1ccccc1F	SENP8 block-2 44 | SENP8 conf inactive
O=C(N/N=C/c1cc([N+](=O)[O-])ccc1Cl)c1cc(-c2ccccc2)nc2ccccc12	SENP8 block-2 41 | SENP8 conf inactive
Cc1cc(C)c(C)c(S(=O)(=O)NCc2ccc(C(=O)N3CCCCC3)cc2)c1C	SENP8 block-2 42 | SENP8 conf inactive
Cc1[nH]n(-c2ccc(Cl)cc2)c(=O)c1C=Nc1ccc(S(=O)(=O)N2CCOCC2)cc1	SENP8 block-2 47.1 | SENP8 conf inactive
CS(=O)(=O)c1cccc(C(=O)OCC(=O)NC(=O)Nc2ccccc2F)c1	none (no result: Platelet DG rel)
Nc1cc(Cl)nc(N/N=C/c2ccccc2[N+](=O)[O-])n1	SENP8 block-2 52 | SENP8 conf inactive
C/C(=N\Nc1ccc(S(N)(=O)=O)cc1[N+](=O)[O-])c1ccc2c(c1)OCO2	SENP8 block-2 47.4 (no result: SENP8 block-1, SENP6 inh, SENP7 inh) | SENP8 conf inactive
Cc1ccc(-c2cc(-c3ccccc3)no2)c(O)c1	none (no result: SENP8 block-1, SENP6 inh, SENP7 inh)
C=CCC1(CC=C)CC(Cc2cnccn2)N(C(=O)OC(C)(C)C)C1 (stereo not given)	none (no result: Platelet DG rel, SENP8 block-1, SENP6 inh, SENP7 inh)
COc1ccc(CNc2nc3ccccc3n2C(C)C)c(O)c1	none
CC(=O)Nc1ccc(C=NNc2ccc(S(=O)(=O)Nc3ccccc3C(=O)O)cc2[N+](=O)[O-])cc1	none (no result: Platelet DG rel)
C[n+]1cccc2cccc([O-])c21	SENP8 block-2 95.8 (no result: Platelet DG rel, SENP8 block-1, SENP6 inh, SENP7 inh) | SENP8 conf 58.0
